Test results published in ChEMBL document CHEMBL5724801, “EUbOPEN Chemogenomics Library - Multiplex” (2024).
Values joined by “and” are separate entries in the source; they are usually repeats but may differ in a detail not shown here. Equal values may be shown once.

Test system: U2OS
Experiment: Multiplex assay against U2OS
Assay type: toxicity, cell-based
Details: human
Outline: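 Cells stained live at seeding with Hoechst33342, BioTracker Green Microtubule Cytoskeleton Dye, MitoTracker Red and Annexin V Alexa Fluor 680 were imaged on a CQ1 microscope at 37°C and 5% CO2 after compound addition. Their classification by CellPathfinder machine-learning gating ran from Hoechst high-intensity objects versus normal cells, to healthy, pyknosed or fragmented nuclei among normal cells, to mitotic or apoptotic among pyknosed cells. Tubulin, mitochondrial-mass and membrane-permeability phenotypes are per cents of healthy-nucleus cells.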

[1] = 12 h, 1 µM, compound concentration 1 uM
[2] = 12 h, 10 µM, compound concentration 10 uM
[3] = 24 h, 1 µM, compound concentration 1 uM
[4] = 24 h, 10 µM, compound concentration 10 uM
[5] = 48 h, 1 µM, compound concentration 1 uM
[6] = 48 h, 10 µM, compound concentration 10 uM

## CN1CC[C@@]23CCCC[C@@H]2[C@@H]1Cc1ccc(O)cc13.O=C(O)C(O)C(O)C(=O)O
[1]
  Population Apoptotic (%): 38.64% and 62.96%
  Population Fragmented Nuclei (%): 1.53% and 2.17%
  Population Healthy Nuclei (%): 88.86% and 78.26%
  Population Hoechst High Intensity Objects (%): 1.51% and 0%
  Population Membrane Permeable-Phenotype (%): 1.23% and 1.85%
  Population Mitochondria Different-Phenotype (%): 0% and 11.11%
  Population Mitotic Cells (%): 61.36% and 37.04%
  Population Normal (%): 98.49% and 100%
  Population Pyknosed Nuclei (%): 9.61% and 19.57%
  Population Tubulin-Different-Phenotype (%): 0%
[2]
  Population Apoptotic (%): 33.33% and 60%
  Population Healthy Nuclei (%): 88.89% and 58.2%
  Population Hoechst High Intensity Objects (%): 0%
  Population Membrane Permeable-Phenotype (%): 1.19% and 4.7%
  Population Mitochondria Different-Phenotype (%): 0.89% and 6.71%
  Population Mitotic Cells (%): 66.67% and 40%
  Population Normal (%): 100%
  Population Pyknosed Nuclei (%): 9.52% and 5.86%
  Population Tubulin-Different-Phenotype (%): 1.49% and 0.67%
  Total Cell Count: 378 and 256
[3]
  Population Apoptotic (%): 53.33% and 66.67%
  Population Fragmented Nuclei (%): 1.7% and 1.75%
  Population Healthy Nuclei (%): 91.36% and 85.96%
  Population Hoechst High Intensity Objects (%): 1.22% and 0%
  Population Membrane Permeable-Phenotype (%): 0.68% and 2.72%
  Population Mitotic Cells (%): 46.67% and 33.33%
  Population Normal (%): 98.78% and 100%
  Population Pyknosed Nuclei (%): 6.94% and 12.28%
  Population Tubulin-Different-Phenotype (%): 0.51% and 0.68%
[4]
  Population Apoptotic (%): 32.2% and 38.89%
  Population Healthy Nuclei (%): 87.76% and 63.54%
  Population Hoechst High Intensity Objects (%): 0%
  Population Membrane Permeable-Phenotype (%): 1.07% and 3.28%
  Population Mitochondria Different-Phenotype (%): 0.43% and 3.83%
  Population Mitotic Cells (%): 67.8% and 61.11%
  Population Normal (%): 100%
  Population Pyknosed Nuclei (%): 11.11% and 6.25%
  Population Tubulin-Different-Phenotype (%): 1.07% and 1.09%
  Total Cell Count: 531 and 288
[5]
  Population Apoptotic (%): 45.92% and 51.61%
  Population Fragmented Nuclei (%): 4.22% and 1.42%
  Population Healthy Nuclei (%): 87.82% and 87.54%
  Population Hoechst High Intensity Objects (%): 0.88% and 0%
  Population Membrane Permeable-Phenotype (%): 0.55% and 2.44%
  Population Mitochondria Different-Phenotype (%): 0.09% and 6.91%
  Population Mitotic Cells (%): 54.08% and 48.39%
  Population Normal (%): 99.12% and 100%
  Population Pyknosed Nuclei (%): 7.95% and 11.03%
  Population Tubulin-Different-Phenotype (%): 0.37% and 1.22%
[6]
  Population Apoptotic (%): 45.36% and 57.14%
  Population Healthy Nuclei (%): 87.24% and 75.39%
  Population Hoechst High Intensity Objects (%): 0.1% and 0%
  Population Membrane Permeable-Phenotype (%): 0.68% and 1.72%
  Population Mitochondria Different-Phenotype (%): 0.34% and 3.09%
  Population Mitotic Cells (%): 54.64% and 42.86%
  Population Normal (%): 99.9% and 100%
  Population Pyknosed Nuclei (%): 9.59% and 7.25%
  Population Tubulin-Different-Phenotype (%): 0.45% and 0.34%
  Total Cell Count: 1012 and 386

## CCn1c(-c2nonc2N)nc2c(C#CC(C)(C)O)ncc(OCC3CCCNC3)c21 (stereo not drawn)
[1]
  Population Apoptotic (%): 30.23% and 52.17%
  Population Fragmented Nuclei (%): 3.38% and 1.86%
  Population Healthy Nuclei (%): 85.45% and 83.85%
  Population Hoechst High Intensity Objects (%): 0%
  Population Membrane Permeable-Phenotype (%): 1.22% and 1.48%
  Population Mitochondria Different-Phenotype (%): 0% and 5.93%
  Population Mitotic Cells (%): 69.77% and 47.83%
  Population Normal (%): 100%
  Population Pyknosed Nuclei (%): 11.17% and 14.29%
  Population Tubulin-Different-Phenotype (%): 0.91% and 0.74%
  Total Cell Count: 385 and 161
[2]
  Population Apoptotic (%): 37.04% and 27.91%
  Population Fragmented Nuclei (%): 2.62% and 8.28%
  Population Healthy Nuclei (%): 83.2% and 64.33%
  Population Hoechst High Intensity Objects (%): 0%
  Population Membrane Permeable-Phenotype (%): 0.95% and 4.95%
  Population Mitotic Cells (%): 62.96% and 72.09%
  Population Normal (%): 100%
  Population Pyknosed Nuclei (%): 14.17% and 27.39%
  Population Tubulin-Different-Phenotype (%): 2.52% and 4.95%
  Total Cell Count: 381 and 157
[3]
  Population Apoptotic (%): 38.6% and 42.86%
  Population Fragmented Nuclei (%): 2.16% and 1.54%
  Population Healthy Nuclei (%): 86.64% and 84.1%
  Population Hoechst High Intensity Objects (%): 0.2% and 0.51%
  Population Membrane Permeable-Phenotype (%): 0.68% and 5.49%
  Population Mitochondria Different-Phenotype (%): 0.23% and 1.83%
  Population Mitotic Cells (%): 61.4% and 57.14%
  Population Normal (%): 99.8% and 99.49%
  Population Pyknosed Nuclei (%): 11.2% and 14.36%
  Population Tubulin-Different-Phenotype (%): 1.36% and 0%
  Total Cell Count: 510 and 196
[4]
  Population Apoptotic (%): 44.32% and 50%
  Population Fragmented Nuclei (%): 2.7% and 7.78%
  Population Healthy Nuclei (%): 77.53% and 56.67%
  Population Hoechst High Intensity Objects (%): 0%
  Population Membrane Permeable-Phenotype (%): 0.29% and 0.98%
  Population Mitotic Cells (%): 55.68% and 50%
  Population Normal (%): 100%
  Population Pyknosed Nuclei (%): 19.78% and 35.56%
  Population Tubulin-Different-Phenotype (%): 3.48% and 3.92%
  Total Cell Count: 445 and 180
[5]
  Population Apoptotic (%): 50% and 45.16%
  Population Fragmented Nuclei (%): 2.09% and 2.15%
  Population Healthy Nuclei (%): 90.19% and 88.34%
  Population Hoechst High Intensity Objects (%): 0%
  Population Membrane Permeable-Phenotype (%): 1.22% and 1.39%
  Population Mitochondria Different-Phenotype (%): 0% and 4.51%
  Population Mitotic Cells (%): 50% and 54.84%
  Population Normal (%): 100%
  Population Pyknosed Nuclei (%): 7.72% and 9.51%
  Population Tubulin-Different-Phenotype (%): 0.49% and 1.04%
  Total Cell Count: 907 and 326
[6]
  Population Apoptotic (%): 65.03% and 83.08%
  Population Fragmented Nuclei (%): 6.86% and 8.16%
  Population Healthy Nuclei (%): 71.34% and 58.67%
  Population Hoechst High Intensity Objects (%): 0%
  Population Membrane Permeable-Phenotype (%): 1.71% and 7.83%
  Population Mitochondria Different-Phenotype (%): 0.64% and 7.83%
  Population Mitotic Cells (%): 34.97% and 16.92%
  Population Normal (%): 100%
  Population Pyknosed Nuclei (%): 21.8% and 33.16%
  Population Tubulin-Different-Phenotype (%): 2.56% and 7.83%

## NC1=NC(=O)/C(=C2\CCNC(=O)c3[nH]c4ccccc4c32)N1
[1]
  Population Apoptotic (%): 44.68% and 29.17%
  Population Fragmented Nuclei (%): 0.45% and 1.59%
  Population Healthy Nuclei (%): 89.06% and 85.71%
  Population Hoechst High Intensity Objects (%): 0%
  Population Membrane Permeable-Phenotype (%): 1.75% and 0.62%
  Population Mitochondria Different-Phenotype (%): 0% and 9.26%
  Population Mitotic Cells (%): 55.32% and 70.83%
  Population Normal (%): 100%
  Population Pyknosed Nuclei (%): 10.49% and 12.7%
  Population Tubulin-Different-Phenotype (%): 1.25% and 0%
  Total Cell Count: 448 and 189
[2]
  Population Apoptotic (%): 37.14% and 30.43%
  Population Fragmented Nuclei (%): 3.07% and 2.13%
  Population Healthy Nuclei (%): 84.98% and 85.64%
  Population Hoechst High Intensity Objects (%): 0%
  Population Membrane Permeable-Phenotype (%): 1.2% and 1.86%
  Population Mitochondria Different-Phenotype (%): 0% and 5.59%
  Population Mitotic Cells (%): 62.86% and 69.57%
  Population Normal (%): 100%
  Population Pyknosed Nuclei (%): 11.95% and 12.23%
  Population Tubulin-Different-Phenotype (%): 2.01% and 0%
  Total Cell Count: 293 and 188
[3]
  Population Apoptotic (%): 52.94% and 37.04%
  Population Fragmented Nuclei (%): 2.55% and 1.59%
  Population Healthy Nuclei (%): 89.31% and 87.7%
  Population Hoechst High Intensity Objects (%): 0%
  Population Membrane Permeable-Phenotype (%): 0.54% and 0.9%
  Population Mitochondria Different-Phenotype (%): 0.36% and 4.07%
  Population Mitotic Cells (%): 47.06% and 62.96%
  Population Normal (%): 100%
  Population Pyknosed Nuclei (%): 8.13% and 10.71%
  Population Tubulin-Different-Phenotype (%): 0.54% and 0%
  Total Cell Count: 627 and 252
[4]
  Population Apoptotic (%): 43.59% and 37.5%
  Population Fragmented Nuclei (%): 2.31% and 2.43%
  Population Healthy Nuclei (%): 87.69% and 84.62%
  Population Hoechst High Intensity Objects (%): 0%
  Population Membrane Permeable-Phenotype (%): 0.88% and 1.91%
  Population Mitochondria Different-Phenotype (%): 0.29% and 5.26%
  Population Mitotic Cells (%): 56.41% and 62.5%
  Population Normal (%): 100%
  Population Pyknosed Nuclei (%): 10% and 12.96%
  Population Tubulin-Different-Phenotype (%): 0.58% and 0%
  Total Cell Count: 390 and 247
[5]
  Population Apoptotic (%): 41.94% and 47.37%
  Population Fragmented Nuclei (%): 4.36% and 0.45%
  Population Healthy Nuclei (%): 87.84% and 91.01%
  Population Hoechst High Intensity Objects (%): 0%
  Population Membrane Permeable-Phenotype (%): 0.76% and 1.73%
  Population Mitochondria Different-Phenotype (%): 0.1% and 2.22%
  Population Mitotic Cells (%): 58.06% and 52.63%
  Population Normal (%): 100%
  Population Pyknosed Nuclei (%): 7.8% and 8.54%
  Population Tubulin-Different-Phenotype (%): 0.86% and 0.99%
  Total Cell Count: 1192 and 445
[6]
  Population Apoptotic (%): 40.28% and 50%
  Population Fragmented Nuclei (%): 3.29% and 1.05%
  Population Healthy Nuclei (%): 87.22% and 88.98%
  Population Hoechst High Intensity Objects (%): 0%
  Population Membrane Permeable-Phenotype (%): 0.6% and 0.29%
  Population Mitochondria Different-Phenotype (%): 0% and 4.72%
  Population Mitotic Cells (%): 59.72% and 50%
  Population Normal (%): 100%
  Population Pyknosed Nuclei (%): 9.49% and 9.97%
  Population Tubulin-Different-Phenotype (%): 0.15% and 0.29%
  Total Cell Count: 759 and 381
